ChEMBL document CHEMBL2385029, “Cytotoxic activities of substituted 3-(3,4,5-trimethoxybenzylidene)-1,3-dihydroindol-2-ones and studies on their mechanisms of action” (Eur J Med Chem, 2013)
Active and inactive are the calls of the source. No cut-off for these calls is given here.

Tests used:
[1] = tested on: B1647; test: Cytotoxicity against human B1647 cells at 5 to 10 uM after 24 hrs by MTT assay; assay type: functional, cell-based
Summary of the method: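 B1647 human AML cells grown in IMDM with 5% human serum (37 °C, 5% CO2); 10⁶ cells per well in 1 mL exposed to 5 or 10 µM compound (DMSO) for 24 h. MTT 0.5 mg/mL added for 4 h at 37 °C, formazan dissolved overnight in 10% SDS/0.01 M HCl, A570 read. Four independent experiments.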

[2] = Inhibition of nox4 expression in human B1647 cells at 10 uM after 24 hrs by Western blot analysis relative to control; assay type: functional
Summary of the method: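 B1647 cells treated 24 h at 10 µM. Lysates (40 µg protein per lane) run on 10% SDS-PAGE and transferred to nitrocellulose. Blots probed with anti-Nox4, with β-tubulin as loading control, and detected by chemiluminescence. Bands quantified by densitometry in arbitrary units relative to control; three independent experiments.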

[3] = Cytotoxicity against human ovarian cancer cells after 48 hrs; assay type: functional; settings: Cancer cell lines; for CC50: read-out: LC50 (the source's name)
Summary of the method: (§1)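 NCI 60-cell panel, values averaged per subpanel. Compounds were dissolved in DMSO and first screened at a single 10⁻⁵ M dose. Active ones then went to five concentrations at ten-fold dilutions, top 10⁻⁴ M (10⁻³ M for some), with 48 h exposure.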

[4] = Inhibition of bovine brain tubulin assembly after 20 mins
[5] = Cytotoxicity against human leukemia cells after 48 hrs; assay type: functional; settings: Leukemia cell; for CC50: read-out: LC50 (the source's name)
[6] = Cytotoxicity against human CNS cancer cells after 48 hrs; assay type: functional; settings: Cancer cell lines; summary of the method: as §1
[7] = Cytotoxicity against human melanoma cells after 48 hrs; assay type: functional; settings: Melanoma cell; for CC50: read-out: LC50 (the source's name)
[8] = Cytotoxicity against human breast cancer cells after 48 hrs; assay type: functional; settings: Cancer cell lines; summary of the method: as §1
[9] = Cytotoxicity against human prostate cancer cells after 48 hrs; assay type: functional; settings: Cancer cell lines; for CC50: read-out: LC50 (the source's name); summary of the method: as §1
[10] = Cytotoxicity against human colon cancer cells after 48 hrs; assay type: functional; settings: Cancer cell lines; summary of the method: as §1
[11] = Cytotoxicity against human NSCLC cells after 48 hrs; assay type: functional; settings: for CC50: read-out: LC50 (the source's name); summary of the method: as §1
[12] = Cytotoxicity against human renal cancer cells after 48 hrs; assay type: functional; settings: Cancer cell lines

SMILES	GI50 [3] [µM]	TGI [3] [µM]	IC50 [4] [µM]	GI50 [5] [µM]	CC50 [5] [µM]	GI50 [6] [µM]	GI50 [7] [µM]	CC50 [7] [µM]	GI50 [8] [µM]	GI50 [9] [µM]	GI50 [10] [µM]	LC50 [10] [µM]	GI50 [11] [µM]	TGI [11] [µM]	CC50 [11] [µM]	GI50 [12] [µM]	CC50 [3] [µM]	LC50 [6] [µM]	LC50 [12] [µM]	LC50 [8] [µM]	other results
COc1cc(/C=C2\C(=O)Nc3c(Cl)ccc(Cl)c32)cc(OC)c1OC	–	–	–	–	–	–	–	–	–	–	–	–	–	–	–	–	–	–	–	–	Activity [1]: Active
c1ccc2c(c1)[I+]c1ccccc1-2 [DIPHENYLENEIODONIUM]	–	–	–	–	–	–	–	–	–	–	–	–	–	–	–	–	–	–	–	–	fold change (FC) [2]: 0.73
COc1ccc2c(c1)/C(=C\c1cc(OC)c(OC)c(OC)c1)C(=O)N2C	3.5	28.2	> 20	1.4	87.1	2.4	3.1	85.1	2.7	2.6	2.6	63.1	3.7	46.8	83.2	3.2	–	–	–	–	TGI [6]: 14.1 µM; TGI [10]: 16.6 µM
COc1cc(/C=C2\C(=O)Nc3ccc(N(C)C)cc32)cc(OC)c1OC	3.2	–	> 20	1.1	81.3	2.9	3.5	–	2.1	2.5	2.4	81.3	4.2	41.7	–	3.8	81.3	81.3	83.2	–	Activity [1]: Active; TGI [6]: 25.1 µM; TGI [7]: 42.7 µM; TGI [8]: 37.1 µM; TGI [9]: 43.6 µM; TGI [10]: 34.7 µM
COc1cc(/C=C2\C(=O)N(C)c3ccc(Cl)cc32)cc(OC)c1OC	5.9	36.3	> 20	2.3	67.6	4.3	5	69.2	3.7	3.2	4	67.6	7.4	28.2	85.1	4.7	93.3	81.3	85.1	–	TGI [5]: 14.4 µM; TGI [6]: 24.5 µM; TGI [8]: 17.4 µM; TGI [9]: 11.2 µM; TGI [10]: 18.2 µM
COc1cc(/C=C2\C(=O)Nc3cc(Cl)ccc32)cc(OC)c1OC	1.9	–	15	0.5	56.2	1.6	1.9	19	0.8	1.5	0.8	22.9	2	–	29.5	1.6	17.4	18.6	14.1	31.6	CC50 [9]: 17 µM
CC[C@]1(O)C[C@H]2CN(CCc3c([nH]c4ccccc34)[C@@](C(=O)OC)(c3cc4c(cc3OC)N(C=O)[C@H]3[C@@](O)(C(=O)OC)[C@H](OC(C)=O)[C@]5(CC)C=CCN6CC[C@]43[C@@H]65)C2)C1 [VINCRISTINE]	–	–	–	–	631	–	–	–	–	–	–	–	–	–	–	–	316	–	–	–	CC50 [9]: 316 µM
COc1cc(/C=C2\C(=O)Nc3cc(OC(F)(F)F)ccc32)cc(OC)c1OC	2.9	11.2	> 20	2.3	–	2.6	2.6	44.7	2.1	4.6	2.8	37.1	2.9	14.1	51.3	3.3	49	33.9	34.7	60.3	TGI [5]: 27.5 µM; TGI [7]: 10.7 µM; TGI [9]: 29.5 µM; CC50 [9]: 83.2 µM; TGI [10]: 10.2 µM; TGI [12]: 12.6 µM
COc1ccc(OC)c2c1NC(=O)/C2=C\c1cc(OC)c(OC)c(OC)c1	4.6	23.4	> 20	2.6	79.4	5.5	5.2	44.7	2.2	4.3	4	41.7	7.1	25.1	74.1	4.5	77.6	54.9	54.9	64.6	TGI [5]: 14.1 µM; TGI [6]: 20.4 µM; TGI [7]: 18.6 µM; TGI [9]: 22.9 µM; CC50 [9]: 58.9 µM; TGI [10]: 15.5 µM; TGI [12]: 18.6 µM
COc1cc(/C=C2\C(=O)N(Cc3ccc(Cl)cc3)c3ccccc32)cc(OC)c1OC	3.4	22.9	> 20	1.5	50.1	3.4	2.9	26.9	2.4	2.2	2.2	14.4	3.4	14.4	56.2	2.5	51.3	46.8	43.6	95.5	Activity [1]: Active; TGI [6]: 15.1 µM; TGI [8]: 12.9 µM; CC50 [9]: 33.1 µM
COc1cc(/C=C2/C(=O)N(C)c3ccc(O)cc32)cc(OC)c1OC	5.5	26.3	> 20	2.2	81.3	4.3	4.9	43.6	3.2	2.8	4.3	47.9	6.3	24.6	77.6	5.7	79.4	53.7	70.8	61.7	TGI [7]: 16.2 µM; TGI [8]: 15.1 µM; CC50 [9]: 22.9 µM; TGI [10]: 18.2 µM; TGI [12]: 22.4 µM
COc1ccc(CN2C(=O)/C(=C/c3cc(OC)c(OC)c(OC)c3)c3cc(OC)ccc32)cc1	2.4	–	> 20	2.7	–	2.2	2.1	23.4	2.6	3.2	1.9	7.9	2.3	11.2	33.1	2.4	50.1	33.9	28.8	79.4	TGI [5]: 27.5 µM; TGI [8]: 13.8 µM; TGI [9]: 14.1 µM; CC50 [9]: 83.2 µM
COc1ccc(CN2C(=O)/C(=C\c3cc(OC)c(OC)c(OC)c3)c3ccccc32)cc1	2.6	21.4	> 20	2.2	–	2.5	1.7	19.5	2.3	2.7	1.8	8.3	2	–	38.9	2	67.6	26.3	45.7	93.3	TGI [5]: 27.5 µM; TGI [6]: 10.5 µM; TGI [8]: 17.4 µM; TGI [9]: 26.3 µM
